Test system: Vesicular stomatitis Indiana virus
Assay: Antiviral activity against clinical isolate Vesicular stomatitis Indiana virus infected in african green monkey Vero 76 cells assessed as reduction of virus-induced plaque formation after 2 days using crystal violet staining
Format: functional, organism-based
Conditions: 48 h

Compound	EC50 [µM]
c1ccc(-c2nc3cc4cccnc4cc3[nH]2)cc1	> 100
O=c1[nH]c2cc3c(O)ccnc3c(Cl)c2nc1-c1ccccc1	> 100
c1ccc(-c2ccc(-c3nc4cc5cccnc5cc4[nH]3)cc2)cc1	> 80
CC(=O)Nc1ccc(-c2nc3cc4cccnc4c(Cl)c3[nH]2)cc1	> 100

Test system: not listed separately
Assay: Cytotoxicity against african green monkey Vero 76 cells after 48 to 96 hrs by crystal violet staining
Format: cell-based
Conditions: chlorocebus sabaeus
Method in brief: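 Vero-76 cells were seeded at 4×10^5 cells/mL in D-MEM with L-glutamine, kanamycin and 10% FBS, then exposed to serial compound dilutions at 37 °C, 5% CO2 for 48–96 h. Viability was read by crystal violet staining. 50% cytotoxic concentration by linear regression relative to untreated controls; mean of three independent determinations.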

Compound	CC50 [µM]
c1ccc(-c2nc3cc4cccnc4cc3[nH]2)cc1	> 100
O=c1[nH]c2cc3c(O)ccnc3c(Cl)c2nc1-c1ccccc1	≥ 100
c1ccc(-c2ccc(-c3nc4cc5cccnc5cc4[nH]3)cc2)cc1	80
CC(=O)Nc1ccc(-c2nc3cc4cccnc4c(Cl)c3[nH]2)cc1	> 100

Test system: Yellow fever virus
Assay: Antiviral activity against Yellow fever virus 17D Stamaril Pasteur J07B01 infected in hamster BHK21 cells assessed as inhibition of virus-induced cytopathogenicity after 3 to 4 days by MTT assay
Format: functional, cell-based
Conditions: Stamaril Pasteur J07B01, BHK-21
Method in brief: (§1)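 Host cells were seeded in 96-well plates at 3×10^4 cells/well (MDBK) or 5×10^4 cells/well (BHK-21) and grown to confluent monolayers overnight. They were infected at m.o.i. 0.01 in maintenance MEM with 0.5% inactivated FBS. Serial compound dilutions were added after 1 h. Viability was read by MTT after 3–4 days at 37 °C. EC50 was taken by linear regression against untreated controls. Mean of three determinations.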

Compound	EC50 [µM]
c1ccc(-c2nc3cc4cccnc4cc3[nH]2)cc1	> 40
O=c1[nH]c2cc3c(O)ccnc3c(Cl)c2nc1-c1ccccc1	> 100
c1ccc(-c2ccc(-c3nc4cc5cccnc5cc4[nH]3)cc2)cc1	> 20
CC(=O)Nc1ccc(-c2nc3cc4cccnc4c(Cl)c3[nH]2)cc1	> 100

Test system: Reovirus sp.
Assay: Antiviral activity against Reovirus type-1 3651 infected in hamster BHK21 cells assessed as inhibition of virus-induced cytopathogenicity after 3 to 4 days by MTT assay
Format: functional, organism-based
Conditions: Reovirus sp., 3651, BHK-21
Method in brief: as §1

Compound	EC50 [µM]
c1ccc(-c2nc3cc4cccnc4cc3[nH]2)cc1	13
O=c1[nH]c2cc3c(O)ccnc3c(Cl)c2nc1-c1ccccc1	> 100
c1ccc(-c2ccc(-c3nc4cc5cccnc5cc4[nH]3)cc2)cc1	> 20
CC(=O)Nc1ccc(-c2nc3cc4cccnc4c(Cl)c3[nH]2)cc1	51

Test system: not listed separately
Assay: Antiviral activity against Vaccinia virus Lister Elstree infected in african green monkey Vero 76 cells assessed as reduction of virus-induced plaque formation after 3 days using crystal violet staining
Format: functional, cell-based
Conditions: 72 h

Compound	EC50 [µM]
c1ccc(-c2nc3cc4cccnc4cc3[nH]2)cc1	> 100
O=c1[nH]c2cc3c(O)ccnc3c(Cl)c2nc1-c1ccccc1	> 100
c1ccc(-c2ccc(-c3nc4cc5cccnc5cc4[nH]3)cc2)cc1	> 80
CC(=O)Nc1ccc(-c2nc3cc4cccnc4c(Cl)c3[nH]2)cc1	> 100

Test system: not listed separately
Assay: Cytotoxicity against BHK21 cells after 48 to 96 hrs by MTT assay
Format: cell-based, Mesocricetus auratus, BHK-21
Conditions: hamster
Method in brief: (§2)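 MDBK seeded at 6×10^5 and BHK at 1×10^6 cells/mL in MEM-Earle's with L-glutamine, 1 mM pyruvate, kanamycin, plus 10% horse serum (MDBK) or 10% FBS (BHK). Cells were grown at 37 °C, 5% CO2 with serial compound dilutions (DMSO stocks diluted in medium). Viability by MTT after 48–96 h. CC50 was taken by linear regression versus untreated controls; three independent determinations.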

Compound	CC50 [µM]
c1ccc(-c2nc3cc4cccnc4cc3[nH]2)cc1	40
O=c1[nH]c2cc3c(O)ccnc3c(Cl)c2nc1-c1ccccc1	> 100
c1ccc(-c2ccc(-c3nc4cc5cccnc5cc4[nH]3)cc2)cc1	20
CC(=O)Nc1ccc(-c2nc3cc4cccnc4c(Cl)c3[nH]2)cc1	> 100

Test system: Coxsackievirus B5
Assay: Antiviral activity against Human coxsackievirus B5 Ohio-1 infected in african green monkey Vero 76 cells assessed as reduction of virus-induced plaque formation after 3 days using crystal violet staining
Format: functional, organism-based
Conditions: Enterovirus B, Ohio-1, Vero, 72 h

Compound	EC50 [µM]
c1ccc(-c2nc3cc4cccnc4cc3[nH]2)cc1	19
O=c1[nH]c2cc3c(O)ccnc3c(Cl)c2nc1-c1ccccc1	> 100
c1ccc(-c2ccc(-c3nc4cc5cccnc5cc4[nH]3)cc2)cc1	3
CC(=O)Nc1ccc(-c2nc3cc4cccnc4c(Cl)c3[nH]2)cc1	> 100

Test system: not listed separately
Assay: Antiviral activity against Bovine viral diarrhea virus 1-NADL infected in MDBK cells assessed as inhibition of virus-induced cytopathogenicity after 3 to 4 days by MTT assay
Format: functional, cell-based
Conditions: Bovine viral diarrhea virus isolates and strains
Method in brief: as §1

Compound	EC50 [µM]
c1ccc(-c2nc3cc4cccnc4cc3[nH]2)cc1	10
O=c1[nH]c2cc3c(O)ccnc3c(Cl)c2nc1-c1ccccc1	100
c1ccc(-c2ccc(-c3nc4cc5cccnc5cc4[nH]3)cc2)cc1	60
CC(=O)Nc1ccc(-c2nc3cc4cccnc4c(Cl)c3[nH]2)cc1	11

Test system: Human orthopneumovirus
Assay: Antiviral activity against Human respiratory syncytial virus A2 infected in african green monkey Vero 76 cells assessed as reduction of virus-induced plaque formation after 5 days using crystal violet staining
Format: functional, organism-based
Conditions: 120 h

Compound	EC50 [µM]
c1ccc(-c2nc3cc4cccnc4cc3[nH]2)cc1	> 100
O=c1[nH]c2cc3c(O)ccnc3c(Cl)c2nc1-c1ccccc1	> 100
c1ccc(-c2ccc(-c3nc4cc5cccnc5cc4[nH]3)cc2)cc1	> 80
CC(=O)Nc1ccc(-c2nc3cc4cccnc4c(Cl)c3[nH]2)cc1	> 100

Test system: not listed separately
Assay: Cytotoxicity against MDBK cells after 48 to 96 hrs by MTT assay
Format: cell-based, Bos taurus
Conditions: cattle
Method in brief: as §2

Compound	CC50 [µM]
c1ccc(-c2nc3cc4cccnc4cc3[nH]2)cc1	80
O=c1[nH]c2cc3c(O)ccnc3c(Cl)c2nc1-c1ccccc1	> 100
c1ccc(-c2ccc(-c3nc4cc5cccnc5cc4[nH]3)cc2)cc1	≥ 100
CC(=O)Nc1ccc(-c2nc3cc4cccnc4c(Cl)c3[nH]2)cc1	> 100

Test system: Poliovirus 1
Assay: Antiviral activity against Human poliovirus 1 strain Sabin Chat infected in african green monkey Vero 76 cells assessed as virus-induced reduction of plaque formation after 2 days using crystal violet staining
Format: functional, cell-based
Conditions: Enterovirus C, 48 h

Compound	EC50 [µM]
c1ccc(-c2nc3cc4cccnc4cc3[nH]2)cc1	37
O=c1[nH]c2cc3c(O)ccnc3c(Cl)c2nc1-c1ccccc1	> 100
c1ccc(-c2ccc(-c3nc4cc5cccnc5cc4[nH]3)cc2)cc1	> 80
CC(=O)Nc1ccc(-c2nc3cc4cccnc4c(Cl)c3[nH]2)cc1	> 100

Test system: Human alphaherpesvirus 1
Assay: Antiviral activity against Human herpesvirus 1 strain KOS infected in african green monkey Vero 76 cells assessed as reduction of virus-induced plaque formation after 3 days using crystal violet staining
Format: functional, organism-based
Conditions: Human alphaherpesvirus 1, KOS, 72 h

Compound	EC50 [µM]
c1ccc(-c2nc3cc4cccnc4cc3[nH]2)cc1	> 100
O=c1[nH]c2cc3c(O)ccnc3c(Cl)c2nc1-c1ccccc1	≥ 100
c1ccc(-c2ccc(-c3nc4cc5cccnc5cc4[nH]3)cc2)cc1	> 80
CC(=O)Nc1ccc(-c2nc3cc4cccnc4c(Cl)c3[nH]2)cc1	> 100

Test system: not listed separately
Assay: Cytotoxicity against human MT4 cells after 96 hrs by MTT assay
Format: cell-based
Conditions: not given
Method in brief: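 Exponentially growing MT-4 cells seeded at 1×10^5 cells/mL in RPMI-1640 with 10% FBS, penicillin and streptomycin. Incubated with serial compound dilutions at 37 °C, 5% CO2 for 96 h; viability by MTT. CC50 by linear regression relative to untreated controls; mean of three independent determinations.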

Compound	CC50 at 96 h [µM]
c1ccc(-c2nc3cc4cccnc4cc3[nH]2)cc1	28
O=c1[nH]c2cc3c(O)ccnc3c(Cl)c2nc1-c1ccccc1	> 100
c1ccc(-c2ccc(-c3nc4cc5cccnc5cc4[nH]3)cc2)cc1	8
CC(=O)Nc1ccc(-c2nc3cc4cccnc4c(Cl)c3[nH]2)cc1	> 100

Test system: Human immunodeficiency virus 1
Assay: Antiviral activity against HIV1 3B infected in human MT4 cells assessed as inhibition of virus-induced cytopathogenicity after 4 days by MTT assay
Format: functional, organism-based
Conditions: Human immunodeficiency virus 1, 3B, MT4, 96 h
Method in brief: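 MT-4 cells (1×10^4 per well) were infected with HIV-1 IIIB at 100 CCID50, m.o.i. 0.01, together with serial compound dilutions. Viability was read by MTT after 4 days at 37 °C. EC50 was taken by linear regression versus untreated controls. Mean of three determinations.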

Compound	EC50 [µM]
c1ccc(-c2nc3cc4cccnc4cc3[nH]2)cc1	> 28
O=c1[nH]c2cc3c(O)ccnc3c(Cl)c2nc1-c1ccccc1	> 100
c1ccc(-c2ccc(-c3nc4cc5cccnc5cc4[nH]3)cc2)cc1	> 8
CC(=O)Nc1ccc(-c2nc3cc4cccnc4c(Cl)c3[nH]2)cc1	> 100

— ChEMBL document CHEMBL1938334, “Quinoline tricyclic derivatives. Design, synthesis and evaluation of the antiviral activity of three new classes of RNA-dependent RNA polymerase inhibitors” (Bioorg Med Chem, 2011)
